The EternaBench riboswitch data

System: MS2 coat protein
Assay: apparent Kd, MS2 coat protein; higher = weaker binding; RNA-MaP array; FMN 200 µM where present
How it was run: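 Green signal was scaled to red-channel RNA signal and control-cluster median Fmax, and the apparent Kd was taken as the median of filtered per-cluster binding-curve fits. The binding series used SNAP-549-labelled MS2 coat protein from 0.7 or 1.5 nM, doubling to 3 µM, on designs transcribed by stalled E. coli RNA polymerase on Illumina sequencing-chip clusters. Each series ran without and then with constant ligand in 100 mM Tris-HCl pH 7.5, 80 mM KCl, 4 mM MgCl2, BSA, DTT, yeast tRNA and Tween-20.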

[1] = designed as: OFF switch for flavin mononucleotide, no ligand
[2] = ligand present: flavin mononucleotide, designed as: OFF switch for flavin mononucleotide
[3] = designed as: ON switch for flavin mononucleotide, no ligand
[4] = ligand present: flavin mononucleotide, designed as: ON switch for flavin mononucleotide

| Sequence | apparent Kd [1] [nM] | apparent Kd [2] [nM] | apparent Kd [3] [nM] | apparent Kd [4] [nM] |
| --- | --- | --- | --- | --- |
| GUAGUGUAUGUAGGAUAUGUGAAGGAAACCUUUACAGAAGGACAUGAGGAUCACCCAUGUAUUACAGUCAGCAAUCUGACUGUU | 28.4 | 107 |  |  |
| GUAGUGUGAGGAUAUGAUUAAUAGAAGGGAAUGCGACUGCAUCAGAAGGCACAUGAGGAUCACCCAUGUAUGAA | 19.5 | 29.2 |  |  |
| GUAUAUAGUGUGAGGAUAUGCUGGUCCUUGGAUCAGCAGAAGGCACAUGAGGAUCACCCAUGUAGUUUAUUAUG | 19.7 | 78 |  |  |
| GUAUAUAGUGUGAGGAUAUGCUGGUCCUUGGAUCAGCAGAAGGCACAUGAGGAUCACCCAUGUAGUUUAUUUUA | 30.6 | 89.4 |  |  |
| GUAUGUAAGGAGAAGGGCUACUGGUUGAAACCUGCGGCCUCUGGAACAUGAGGAUCACCCAUGUAGCAGGAUAUCCUUGCGUGA | 222 | 22.9 |  |  |
| GUAUUAAAGAUCCAUUUAUACAACAUGAGGAUCACCCAUGUGCAGGAUAUCGUGUGUUUUAUAUUCGAGAAGGGCAAAUUCAUU | 50.7 | 105 |  |  |
| GUAUUUAGAUAAGGAUAUAAGUCUAGGACAUGAGGAUCACCCAUGUGUGUCUUAGAAGGUAUUUGGGUAAUACUGUUACAGUAA |  |  | 150 | 99.5 |
| GUCAGCUAGUGAGGAUAUACAACACUGCUUCGGCAGUGUAUUAAGAUCACAUGAGGAUCACCCAUGUAGAAGGCACGAGCUGAU | 13.8 | 273 |  |  |
| GUCAGCUCGUGAGGAUAUACAACACUGCUUCGCCAGUGUAUUAAGAUCACAUGAGGAUCACCCAUGUAGAAGGCACGAGCUGAU | 14.4 | 216 |  |  |
| GUCAGCUCGUGAGGAUAUACAACACUGCUUCGGCAGGGUAUUAAGAUCACAUGAGGAUCACCCAUGUAGAAGGCACGAGCUGAU | 12.7 | 173 |  |  |
| GUCAGCUCGUGAGGAUAUACAACACUGCUUCGGCAGUGUAUUAAGAUCACAUGAGGAUCACCCAUGUAGAAGGCACUAGCUGAU | 13.9 | 256 |  |  |
| GUCAGCUCGUGAGGAUAUACAACACUGCUUCGGCAGUGUAUUAAGAUGACAUGAGGAUCACCCAUGUAGAAGGCACGAGCUGAU | 5.78 | 21 |  |  |
| GUCAGCUCGUGAGGAUAUACAACACUGUUUCGGCAGUGUAUUAAGAUCACAUGAGGAUCACCCAUGUAGAAGGCACGAGCUGAU | 13.7 | 262 |  |  |
| GUCAGCUCGUGAGGAUAUACAACCCUGCUUCGGCAGUGUAUUAAGAUCACAUGAGGAUCACCCAUGUAGAAGGCACGAGCUGAU | 10.3 | 146 |  |  |
| GUCAGCUCGUGAGGAUAUACAAGACUGCUUCGGCAGUGUAUUAAGAUCACAUGAGGAUCACCCAUGUAGAAGGCACGAGCUGAU | 8.12 | 79.6 |  |  |
| GUCAGCUCGUGAGGAUAUACAUGUGCUGGAGACAGCACUAUUAAGAUCACAUGAGGAUCACCCAUGUAGAAGGCACGAGCUGAU | 50.4 | 620 |  |  |
| GUCAGCUCGUGAGGAUAUAUAACACUGCUUCGGCAGUGUAUUAAGAUCACAUGAGGAUCACCCAUGUAGAAGGCACGAGCUGAU | 5.04 | 8.94 |  |  |
| GUCAGGUCGUGAGGAUAUACAACACUGCUUCGGCAGUGUAUUAAGAUCACAUGAGGAUCACCCAUGUAGAAGGCACGAGCUGAU | 14.1 | 210 |  |  |
| GUCAGUUCGUGAGGAUAUACAACACUGCUUCGGCAGUGUAUUAAGAUCACAUGAGGAUCACCCAUGUAGAAGGCACGAGCUGAU | 14 | 269 |  |  |
| GUCAUACAUGAGGAUCACCCAUGUGAGGAUAUGAGUGGUGCUGAUAGGUCGGCACCACUCAGAAGGCGCAUGAU | 77.1 | 293 |  |  |
| GUCCGAAGGGAGAAGGGCUAGGAGGUCCAGCUUAUGUGUGUUGCAACAUGAGGAUCACCCAUGUAGCAGGAUAUCCCUCGUACA | 44.5 | 333 |  |  |
| GUCCGGCGUGUAGGAUAUGGAUCCGAUUAGGAUCCAGAAGGACAUGAGGAUCACCCAUGUACAUGUAAACAGUCAUCACCGGAC | 6.4 | 7.41 |  |  |
| GUCCGGCGUGUAGGAUAUGGAUCCGAUUAGGAUCCAGAAGGACAUGAGGAUCACCCAUGUACAUGUAAACAGUCAUCACCGGAU | 7.5 | 23.5 |  |  |
| GUCCUACAUGAGGAUCACCCAUGUGAGGAUAUGGAUUCGCUGGCCGUAGCCAGUGGAUCCAGAAGGCGCGUGAU | 63.1 | 64.8 |  |  |
| GUCCUCGGCGAGGAUAUCGGGCGGGUUUUUGUUUGAGAAGGCGUGACAUGAGGAUCACCCAUGUGGCGCGUGGG | 41.6 | 59.3 |  |  |
| GUCCUUAACAAGGAUAUCGGGCGGGUUUUUGUUUGAGAAGGUGUGACAUGAGGAUCACCCAUGUGGCGCGUGGG | 355 | 383 |  |  |
| GUCGCUAGAGGAUAUACAAUGGUAUAUGAUCCUAGUGACAUACAUGAGGAUCACCCAUGUAGAAGGCUAGUAUU | 23.5 | 19 |  |  |
| GUCGGAAACGACAAAAGUAGCAUACGAGAAGGUUGAUCCAAGACAUGAGGAUCACCCAUGUAGAUAGAGGAUAUUGAAUGCUAC |  |  | 310 | 244 |

| Sequence | apparent Kd [1] [nM] | apparent Kd [2] [nM] | apparent Kd [3] [nM] | apparent Kd [4] [nM] |
| --- | --- | --- | --- | --- |
| GUCGGAAACGACAAAAGUAGCAUAGGAGAAGGUUCAUUAAACAUGAGGAUCACCCAUGUAAUUGGGAAGGAUAUCCUAUGCUAC |  |  | 16.2 | 9.16 |
| GUCGGAAACGACAAACGUAGCAUACGAGAAGGCUGAUCCACGACAUGAGGAUCACCCAUGUAUUUAGAGGAUAUUGGAUGCUAC |  |  | 126 | 20.3 |
| GUCGUGUAAGGAUAUGCAUCGAGGUAGCGAAUGUUGCAGGUGUAGAAGGUACAUGAGGAUCACCCAUGUAAUGU | 22.2 | 30.1 |  |  |
| GUCUCGAUGUAAGGAUAUGCAGUGGAUAACACUGCAGAAGGUACAUGAGGAUCACCCAUGUAUAUGAAAGAUAAUAAACGAGAC | 14.4 | 19.8 |  |  |
| GUCUCGUCAGGAUAUGACGCUACAUUUUUUUUUUAGAAGAGUCAGAAGGGACAUGAGGAUCACCCAUGUGAUUC | 288 | 218 |  |  |
| GUCUUCCUAGGAUAUACAUGAGGAUCACCCAUGUACAGUUUCGUCUAAGGAUACUCGCGUAGAAGGAGGUGGAU | 21.9 | 42.7 |  |  |
| GUGAAGUAAGGAUAUACAUGAGGAUCACCCAUGUAAGGGAAGGUGAUGGGAGUAGAUAGUAGAAGGUACGAGGA | 120 | 81.9 |  |  |
| GUGACGAAUGUAGGAUAUGCUGAGGAAUACUCAGCAGAAGGACAUGAGGAUCACCCAUGUCAUCCUUAUAAUGAAUAACGUCAC | 13.8 | 18.3 |  |  |
| GUGACGAAUGUAGGAUAUGCUGAGGAUAACUCAGCAGAAGGACAUGAGGAUCACCCAUGUCAUCCUAAUAAUAAAUAACGUCAC | 14.8 | 18.8 |  |  |
| GUGCACAUUCGAGGAUAUCGGAGAGAGAUCCUUCGAGAAGGCGAUUCAUGCUGUAUUAUCCUGGACAUGAGGAUCACCCAUGUG |  |  | 199 | 127 |
| GUGCAUUCGUAGAAGGGUGACAUGAGGAUCACCCAUGUGCGCUGAGCUCAAGAUGCACCAGCGCCACAGGAUAUACGAAGCACC |  |  | 54.3 | 84 |
| GUGCCUUGGGAGAAGGCCCAAUGUAAAGCAUAGGGAGGAUAUUCAUAUAAUAAAUAAACAUGAGGAUCACCCAUGUGGCACAAA |  |  | 831 | 48.5 |
| GUGCCUUGGGAGAAGGCCGUAUGCAAAGCAUACGGAGGAUAUUCAUACCGGAAACGGACAUGAGGAUCACCCAUGUGGCACAAA |  |  | 1360 | 46.1 |
| GUGCCUUGGGAGAAGGUUAUAUGCAAAGCAUUUAAAGGAUAUUCAUACCGGAAACGGACAUGAGGAUCACCCAUGUGGCACAAA |  |  | 1280 | 128 |
| GUGCCUUGGGAGAAGGUUAUGUGCAAAGCAUUUAAAGGAUAUUCAUACCGGAAACGGACAUGAGGAUCACCCAUGUGGCACAAA |  |  | 621 | 150 |
| GUGCGGAACCUAGGAUAUCCGGCAUGGACAGGUGGUAAGUCUCCCACAUGAGGAUCACCCAUGUAGGAGAAGGAGGAUCACGGA | 6.46 | 6.07 |  |  |
| GUGCGGUAGGAGAAGGACGGAGGGUUCUUUUCAUACAUGAGGAUCACCCAUGUAGGAUAUCCUACCUCACGCGGCCUACUACAG | 8.11 | 11.4 |  |  |
| GUGCGUGGCUAGGAUAUUGUGGAGUUUAGUCAGCGAGAAGGUGCCACAUGAGGAUCACCCAUGUGGUGUUGCUC | 19.8 | 21.7 |  |  |
| GUGCUCGUGUGAGGAUAUGCUUCCGUUUCGGCUGCAGAAGGUACUAUUAUACAUGAGGAUCACCCAUGUCUCUUUUCUUCGGUG |  |  | 33.1 | 33.7 |
| GUGCUUAACUAGAAGGCCGAUAGCAAAGCUAUCGGAGGAUAUGGGUUCCGGAAACGGACAUGAGGAUCACCCAUGUGGCACAAA |  |  | 121 | 14.6 |
| GUGGAUAGACGCCCACGUGAGACAUGAGGAUCACCCAUGUACAGAAGGUGGAGCGUUAAUGGUGCCAAGGAUAUGUACAUAAGG |  | 5.11 |  |  |
| GUGGCGACUGAGAAGGUACGCAUAAAAGAGAAGUAAGGAUAUCAGUCACAUGAGGAUCACCCAUGUGUUGGAAAGAUCCUUAAA | 10.4 | 37.9 |  |  |
| GUGGCUAGUGCAGGAUAUCGGCGCGUGUAGUGCCGAGAAGGGCACAUGAGGAUCACCCAUGUGAUCAAUCACUGCUAAGGCCGC | 5.19 | 5.37 |  |  |
| GUGGUACAUGAGGAUCACCCAUGUUAGGAUAUCGCGUGAGGUUUUGCUUCCGCGCGCGCGAGAAGGGACGUCUU | 28.3 | 23.9 |  |  |
| GUGGUCAGACAUGAGGAUCACCCAUGUGGAAUAAAUAACGUCAAGGAUAUACAAUAUAGGAUAUAGUAGAAGGUGAGAUUGGUG |  |  | 114 | 113 |
| GUGGUCAGACAUGAGGAUCACCCAUGUGGAAUAAAUAAGGAAAAGGAUAUUCAAUAUAGGAUAUAGAAGAAGGUUUGGUUGGUG |  |  | 74.4 | 83.4 |
| GUGGUCAGACAUGAGGAUCACCCAUGUGGAAUAAAUAAGGAGAAGGAUAUCGAAUAUAGGAUAUACGAGAAGGUCUGGUUGGUG |  |  | 77.3 | 83.1 |
